Bridge positions count the residues as written; N and C are the ends. Ends that are not written are not given here.
Tests used:
[1] = tested on: hypersensitivity of the injected paw in mice; test: Time course of hypersensitivity; format: in vivo, mouse (C57BL/6J); details: intraplantar injection in mice
In short: (§1)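 Male C57BL/6J mice (5 wk old) were given 200 pmol test compound, or vehicle alone, by shallow intraplantar hind-paw injection in 20 µL saline with 0.1% BSA. After 30 min acclimatisation on bar-bottom enclosures, paw-withdrawal thresholds were measured. Mechanical thresholds used automatic von Frey and thermal thresholds an automated thermal device. Readings were taken 3 d before injection and at 1 h–7 d, blinded, n = 6/group, two-way ANOVA with Šídák's test.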

[2] = tested on: human ErbB1 receptor (hErbB1) transiently expressed in HEK293T cells; test: BRET assay of ligand-induced ErbB1 activation; format: cell-based; details: for Agonism at / potency on mammalian ErbB1 (summary in words): summary statement
[3] = tested on: crickets (Acheta domesticus); test: Cricket righting assay after injection; format: in vivo; details: intraabdominal injection, up to 41 nmol/g (as stated in main text)
In short: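 House crickets (average mass 50 mg) received intraabdominal injections of 2 μL water or test compound at 1.4 to 41.5 nmol/g. Each cricket was then placed on its back and the time taken to right itself was recorded. Treated and water groups were compared by one-way ANOVA with Šídák's test.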

[4] = tested on: sheep blowflies (Lucilia cuprina); test: Sheep blowfly paralysis/survival assay after injection; format: in vivo; details: intraabdominal injection, up to 41 nmol/g (as stated in main text)
[5] = tested on: Erk1/2 phosphorylation downstream of human ErbB1 in HEK293 cells; format: cell-based; details: comparison with hEGF; 2.5 or 10 nM; n = 3
In short: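 HEK293 cells at ~80% confluence were transfected with 15 ng human ErbB1 plasmid (Lipofectamine LTX) and grown 24 h in DMEM with 10% FBS. […] RIPA lysates containing protease and phosphatase inhibitors were run on SDS-PAGE and probed for phospho-Erk1/2 and GAPDH by fluorescent immunoblot. Phospho-Erk was normalised to GAPDH; n = 3, one-way ANOVA with Šídák's test.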

[6] = tested on: fruit flies (Drosophila melanogaster); test: Fruit fly paralysis/survival assay after injection; format: in vivo; details: intraabdominal injection, up to 41 nmol/g (as stated in main text)
paw inflammation in mice = test: Paw inflammation: visual inspection and paw thickness by calipers; format: in vivo, mouse (C57BL/6J); details: 200 pmol i.pl.; over the time course of the experiment
In short: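 In male C57BL/6J mice, 200 pmol test compound, or vehicle alone, was injected intraplantar in 20 µL saline with 0.1% BSA. The injected paw was inspected for swelling and reddening at each time point up to 7 d. At 3 d, both hind paws were measured with electronic calipers and expressed as an ipsilateral/contralateral ratio. Groups were n = 6, compared by unpaired t test.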

[7] = tested on: paw-withdrawal threshold to mechanical stimulus in mice; test: Paw-withdrawal threshold to mechanical stimulus; format: in vivo, mouse (C57BL/6J); details: 200 pmol i.pl.; measured 1 h to 7 d; vs saline; n = 6 per group
In short: as §1

[8] = tested on: paw-withdrawal threshold to thermal stimulus in mice; test: Paw-withdrawal threshold to thermal stimulus; format: in vivo, mouse (C57BL/6J); details: 200 pmol i.pl.; measured 1 h to 7 d; vs saline; n = 6 per group
In short: as §1

Mg1a (GDISDYGDPCSDDLKDYCIHGDCFFLKELNQPACRCYTGYYGSRCEHIDHN; disulfide 10-23, 18-34, 36-45)
Hypersensitivity of the injected paw (summary in words) [1]: long-lasting hypersensitivity | Agonism at / potency on mammalian ErbB1 (summary in words) [2]: potent agonist of the mammalian EGF receptor ErbB1

rMg1a: Mg1a produced by recombinant expression in bacteria with an additional Gly residue at the N terminus (GDISDYGDPCSDDLKDYCIHGDCFFLKELNQPACRCYTGYYGSRCEHIDHN; not fully specified; left off: His6, N-terminal, cleaved | MBP, N-terminal, cleaved)
Effect on crickets after injection [3]: no effect | Effect on blowflies after injection [4]: no effect | Erk1/2 phosphorylation compared with hEGF [5]: equivalent to that caused by hEGF | Activity at hErbB1 (in words) ([2]; BRET, HEK293T cells, Fig. 3A: stimulation with 100 nM ligand): active at hErbB1 | Agonism at / potency on mammalian ErbB1 (summary in words) [2]: potent ligand of mammalian ErbB1 with activity comparable to that of hEGF | Effect on fruit flies after injection [6]: no effect | Visual signs of inflammation (e.g., redness or swelling) (paw inflammation in mice): no visual signs of inflammation | Paw-withdrawal threshold to mechanical stimulus [7]: significant decrease | Paw-withdrawal threshold to thermal stimulus [8]: significant decrease
